Screening results: PubChem BioAssay, several laboratories
MT stabilize HCS: microtubule stabilization, imaging screen. HeLa tubulin immunostaining HCS, 24 h; share of cells brighter than vehicle mean+2SD. % tubulin-high responders, % at 10 µM. 0.83% of 200,000 active;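 active = plate Z-score above 3 for both tubulin-high and condensed-nucleus cell shares, with cell loss under 80%, at 10 µM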;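 also: anti alpha tubulin signal scored within the nucleus-defined area of each cell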
ABCG2 block: inhibitors of human ABCG2 transporter, ABCB1 counter-screen | Q9UNQ0 | IgMXP3 cells, JC-1 efflux, flow cytometry | inhibition, % at 6.6 µM | 0.1% of 190,000 active;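 active = inhibition above 80%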;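 also: 0% = DMSO and 100% = nicardipine control wells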
Target sequence (Q9UNQ0 whole entry, looked up): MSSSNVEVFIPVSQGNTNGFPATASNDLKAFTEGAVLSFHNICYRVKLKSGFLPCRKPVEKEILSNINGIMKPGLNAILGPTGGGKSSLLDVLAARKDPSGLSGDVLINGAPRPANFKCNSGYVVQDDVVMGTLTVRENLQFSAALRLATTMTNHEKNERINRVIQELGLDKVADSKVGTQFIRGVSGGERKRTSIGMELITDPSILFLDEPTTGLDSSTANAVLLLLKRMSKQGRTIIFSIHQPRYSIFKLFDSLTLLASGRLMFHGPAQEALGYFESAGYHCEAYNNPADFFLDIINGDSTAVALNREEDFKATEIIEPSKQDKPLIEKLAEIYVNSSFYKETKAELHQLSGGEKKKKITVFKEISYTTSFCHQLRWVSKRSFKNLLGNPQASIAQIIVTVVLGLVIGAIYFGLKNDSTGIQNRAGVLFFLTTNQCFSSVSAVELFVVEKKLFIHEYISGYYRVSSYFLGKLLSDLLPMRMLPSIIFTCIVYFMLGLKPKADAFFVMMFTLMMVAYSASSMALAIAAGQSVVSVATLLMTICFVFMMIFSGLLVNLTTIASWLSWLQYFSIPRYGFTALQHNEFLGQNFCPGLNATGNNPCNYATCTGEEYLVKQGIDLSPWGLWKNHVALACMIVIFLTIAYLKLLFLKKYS
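Test system: ABCG2 IgMXP3 and barcoded ABCB1 CCRF-Adr cell mix; Schedule: cells with compound and JC-1, 10 min at 25 °C, rotating, no wash; Technique: flow cytometry of retained JC-1 fluorescence; Measure: % inhibition of efflux relative to nicardipine and DMSO; Controls: nicardipine high and DMSO low controls.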
Autophagy HCS: autophagy modulation, high-content screen | MEF GFP-LC3 puncta imaging; test concentration mostly 10 µM | calls only at 10 µM (by protocol) | 0.98% of 190,000 active | AID 463193;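 active = percentage of spot-positive cells more than 3 SD above its plate mean, without a fluorescence outlier flag or 80% toxicity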;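 also: spot-positive cell cutoff set from DMSO-treated cells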
bCat nuc transl: modulators of beta-catenin nuclear translocation; nuclear translocation activity, % at 5 µM; 0.3% of 190,000 active; HeLa beta-catenin nuclear translocation, immunofluorescence imaging;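 active = nuclear translocation activity above 50% at 5 µM, with a well cell count of 50 or more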;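 also: per-cell ratio of nuclear to cytoplasmic median beta-catenin stain intensity; plate controls were DMSO negative control for no effect and GSK-3 inhibitor IX positive control for full effect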
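Read-out: Nuclear/cytoplasmic beta-catenin signal ratio, % activation | Assay system: Human HeLa cell line | Times: 24 h compound exposure at 37°C, 5% CO2 | Signal: Fluorescence imaging of beta-catenin antibody stain plus DAPI | Dosing: 5 µM primary, 0.02–20 µM confirmation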
Arbovirus inh: arbovirus infection inhibition; arbovirus infection cell-based antiviral screen; inhibition, % at 10 µM; 0.37% of 200,000 active; in the data active = inhibition above about 30%
ABCB1 inh: human ABCB1 inhibition, ABCG2 as counter-screen | P08183 | CCRF-Adr cells, JC-1 efflux, flow cytometry | inhibition, % at 6.6 µM | 0.067% of 190,000 active | AID 1326; in the data active = inhibition above about 40%;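 also: 0% = vehicle and 100% = reference inhibitor; higher value means more JC-1 retained so stronger ABCB1 efflux block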
* hit, by the source's call; i = inactive; / = no result shown; + = active, no number. A selection: hits, their analogues and other compounds. The true share with any hit is near 2.1%.

SMILES	MT stabilize HCS	ABCG2 block	Autophagy HCS	bCat nuc transl	Arbovirus inh	ABCB1 inh
O=C(COc1ccccc1)N1CCN(C2CCCC2)CC1	3	-5	i	-1	1	0
CC(C)CCCn1c(O)c(/C=C2/C=CC=N2)c(=O)[nH]c1=O	31*	19	i	16	-8	1
CCOP(=O)(OCC)c1cc(C)c(O)c(C(C)(C)C)c1	/	/	/	1	/	/
Cc1ccccc1-n1c(O)c(/C=C2/C(c3ccccc3)=Nc3ccccc32)c(=O)[nH]c1=O	9	-2	i	38	-35	-1
CCN1CCN(Cc2ccc(C)cc2)CC1	3	0	i	-10	4	0
COc1ccc(CCNCc2ccncc2)cc1OC	2	2	i	2	2	0
CN1CCc2nc3sc(C#N)c(N)c3c(-c3cccs3)c2C1	5	1	i	-14	32*	0
COc1ccc(OC)c(N2C(=O)NC(=O)/C(=C\c3ccc([N+](=O)[O-])s3)C2=O)c1	5	-1	i	0	10	-1
O=C1NC(=O)N(c2ccc(Br)cc2)C(=O)/C1=C/c1ccsc1	2	-2	+	-1	3	-1
COc1cc2ccccc2cc1C(=O)Nc1ccc(Cc2ccncc2)cc1	50*	2	i	3	-35	1
COc1cccc(NP(=O)(Oc2ccccc2)Oc2ccccc2)c1	18*	12	i	0	1	1
CN(C(=O)CNC(=O)OCc1ccccc1)c1ccc(Br)cc1C(=O)c1ccccc1Cl	6	-1	i	67*	-24	4
CC(/C=N/NC(=O)c1n[nH]c2c1CCC2)=C\c1ccccc1	11	1	+	215*	-27	0
C/C(=C/C=C/[C@@H](C)C(=O)O)[C@H]1CN[C@H](C(=O)O)[C@H]1CC(=O)O	4	1	i	-2	2	0
O=C1NC(=O)N(c2ccc(F)cc2)C(=O)/C1=C/c1ccsc1	8	0	i	-3	-2	0
CN1CCc2nc(N)c(C#N)c(-c3ccccc3)c2C1	2	2	i	-4	10	0
Cc1cc(C=C2C(=O)NC(=S)NC2=O)c(C)n1-c1ccc2c(c1)OCO2	5	-7	i	0	-26	-1
COc1ccc(NC(=O)c2cc([N+](=O)[O-])ccc2N2CCNCC2)cc1	4	4	+	-1	7	0
COc1ccc(C2=CC(c3ccc(OC)c(OC)c3)c3c(c4ccccc4oc3=O)O2)cc1OC (configuration not stated)	/	/	/	100*	/	/
O=C1NC(=S)NC(=O)C1=Cc1cccc2cc3ccccc3cc12	/	/	/	58*	/	/
COc1cccc(NP(=O)(Oc2ccccc2Cl)Oc2ccccc2Cl)c1	2	12	i	0	-45	1
CN(C)c1ccc(C=C2C(=O)NC(=S)NC2=O)cc1[N+](=O)[O-]	4	7	i	1	-6	1
CN(C)C(=S)SSC(=S)N(C)C	3	-1	+	-4	-30	1
C=CCn1c(O)c(C(C)=NCCO)c(=O)[nH]c1=O	3	4	i	-2	8	1
CCCCCCOc1ccc(CN2CCN(C)CC2)cc1	3	4	+	1	-2	1
SMILES	MT stabilize HCS	ABCG2 block	Autophagy HCS	bCat nuc transl	Arbovirus inh	ABCB1 inh
N#Cc1ccccc1NC(=O)CN1CC=C(c2ccccc2)CC1	6	4	i	4	3	1
Cn1cccc1/C=C1\C(=O)NC(=O)N(Cc2ccccc2)C1=O	/	/	/	74*	/	/
Cc1cccc(-n2c(O)c(/C=C3/C(c4ccccc4)=Nc4ccccc43)c(=O)[nH]c2=O)c1	/	/	/	52*	/	/
Cn1cccc1/C=C1/C(=O)NC(=O)N(Cc2ccccc2)C1=O	6	0	i	64*	6	0
Cn1cccc1/C=C1/C(=O)NC(=O)N(Cc2ccc(F)cc2)C1=O	/	/	/	4	/	/
O=C1NC(=O)C(CCc2ccncc2)(CCc2ccccn2)C(=O)N1c1ccc(Br)cc1 (configuration not stated)	17*	0	i	1	5	-2
CC(C)N1CCN(Cc2ccccc2C(F)(F)F)CC1CCO (configuration not stated)	2	1	i	-1	-10	0
Cn1cccc1/C=C1/C(=O)NC(=S)N(Cc2ccc(F)cc2)C1=O	/	/	/	54*	/	/
